Results on 19 molecules are retold here after ChEMBL document CHEMBL1138132, “Cyclic urea derivatives as potent NK1 selective antagonists. Part II: Effects of fluoro and benzylic methyl substitutions” (Bioorg Med Chem Lett, 2006).

The target in data set [1] is T1, Substance-P receptor (Homo sapiens, UniProt P25103). The experiment in a line: Displacement of [3H]-Sar-Met Substance P from recombinant human NK1 receptor in CHO cells. It is filed as cell-based. Summed up: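 Membranes from CHO cells expressing recombinant human NK1 receptor; [3H]-Sar-Met Substance P radioligand at concentrations near its experimentally derived Kd. Ki calculated by Cheng–Prusoff equation; values are the average of two or three independent determinations.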
T1 sequence (P25103 whole entry): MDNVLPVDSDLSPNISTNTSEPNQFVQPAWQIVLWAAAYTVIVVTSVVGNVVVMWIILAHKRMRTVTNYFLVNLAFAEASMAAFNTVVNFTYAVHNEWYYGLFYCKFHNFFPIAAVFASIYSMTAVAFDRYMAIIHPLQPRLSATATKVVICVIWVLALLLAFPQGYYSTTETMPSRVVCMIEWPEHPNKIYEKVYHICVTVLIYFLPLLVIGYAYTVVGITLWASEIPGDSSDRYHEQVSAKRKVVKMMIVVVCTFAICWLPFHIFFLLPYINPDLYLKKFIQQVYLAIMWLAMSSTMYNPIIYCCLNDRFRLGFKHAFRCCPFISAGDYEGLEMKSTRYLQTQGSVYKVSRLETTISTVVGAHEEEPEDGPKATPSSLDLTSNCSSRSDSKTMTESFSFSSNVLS
(In a radioligand displacement assay an active substance lowers the binding of a labelled ligand.)

Data set [2] relates to Meriones unguiculatus. The data set is described as follows: Inhibition of Mongolian gerbil foot-tapping at 2 h time point at 1 mg/kg, po. It is filed as functional. A digest of the protocol:
(§1)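 Female Mongolian gerbils dosed orally at 1 mg/kg in 0.4% methylcellulose in distilled water at set pretreatment times (2, 4 or 6 h) before icv injection of NK1 agonist GR73632 (3 pmol in 5 µl) under anesthesia. After recovery, animals were placed in clear boxes and duration of hind-foot tapping was timed over 5 min; expressed as % inhibition.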

For data set [3], the system named is Meriones unguiculatus. The data set is described as follows: Inhibition of Mongolian gerbil foot-tapping at 4 hr time point at 1 mg/kg, po. It is filed as functional. Summed up: as §1
In data set [4] the test system is Meriones unguiculatus. The experiment in a line: Inhibition of Mongolian gerbil foot-tapping at 6 hr time point at 1 mg/kg, po. It is filed as functional. Summed up: as §1
A short description of data set [5]: Ratio of drug level in brain against plasma in Mongolian gerbil. It is filed as ADME, organism-based, Meriones unguiculatus.
Data set [6] can be described thus: Ratio of drug level in brain against plasma in rat. It is filed as ADME, organism-based.
Data set [7] in a line: Solubility in pH 7.4 buffer. It is filed as physicochemical.
Data set [8] deals with T1, Substance-P receptor. The following applies: CHO, 3 uM.
A short description of data set [9]: Oral bioavailability in rat. It is filed as ADME, organism-based. Particulars: in vivo.

Structures are written as SMILES. ≈ marks a conversion by molar mass, not a printed value.

What is called Ki is the dissociation constant of the complex between target and ligand, obtained from inhibition or displacement. On to `C[C@H](OC[C@@]1(c2ccccc2)CNC(=O)N1)c1cc(C(F)(F)F)cc(C(F)(F)F)c1`, for which the Ki at Substance-P receptor [1] amounted to 93 nM.
Usually inhibition in vivo stands for the percentage by which the read-out fell short of the control. A lower inhibition in vivo goes with a response near the control. For the molecule `CCN1C[C@@](CO[C@H](C)c2cc(C(F)(F)F)cc(C(F)(F)F)c2)(c2ccccc2)NC1=O`, the values for the inhibition in vivo at 1 mg/kg in the data set on Meriones unguiculatus [2] and in the data set on Meriones unguiculatus [3] were 45% and 46%, respectively. Also, on Substance-P receptor [1], the inhibition constant Ki stood at 1.7 nM.
For `O=C1NC[C@](COCc2cc(C(F)(F)F)cc(C(F)(F)F)c2)(c2ccc(F)cc2)N1`, on Substance-P receptor [1], the Ki was 89 nM.
Regarding `C[C@@H](OC[C@@]1(c2ccccc2)CN(C)C(=O)N1)c1cc(C(F)(F)F)cc(C(F)(F)F)c1`, the inhibition in vivo at 1 mg/kg in the data set on Meriones unguiculatus [2] was determined as 86%; in the data set on Meriones unguiculatus [3] it was 62%; with Meriones unguiculatus [4] it was 31%. Besides, the Ki at Substance-P receptor [1] came to 0.5 nM.
By Kp is commonly meant tissue or fluid exposure divided by exposure in the circulation. Regarding `O=C1NC[C@@](COCc2cc(C(F)(F)F)cc(C(F)(F)F)c2)(c2ccccc2)N1`, the Kp in [5] was 18; in data set [6], 4. Also, the inhibition in vivo at 1 mg/kg in the data set on Meriones unguiculatus [2] was 54%; in the data set on Meriones unguiculatus [3] it was 12%. Moreover, the Ki on Substance-P receptor [1] is 6 nM.
As to `O=C1NC(COCc2cc(C(F)(F)F)cc(C(F)(F)F)c2)(c2ccc(F)cc2)CN1C1CCNCC1` (stereo not drawn), the inhibition in vivo at 1 mg/kg in the data set on Meriones unguiculatus [2] and in the data set on Meriones unguiculatus [3] was 0% in each case. Also, the Ki at Substance-P receptor [1] came out at 0.9 nM.
As for `C[C@@H](OC[C@]1(c2ccccc2)CNC(=O)N1)c1cc(C(F)(F)F)cc(C(F)(F)F)c1`, the Ki on Substance-P receptor [1] is 41 nM.
In the case of `C[C@@H](OC[C@@]1(c2ccc(F)cc2)CNC(=O)N1)c1cc(C(F)(F)F)cc(C(F)(F)F)c1`, the inhibition in vivo at 1 mg/kg in the data set on Meriones unguiculatus [2] stood at 40%; in the data set on Meriones unguiculatus [3], 44%; in the data set with Meriones unguiculatus [4], 41%. At Substance-P receptor [1], the inhibition constant (Ki) was found to be 1.5 nM.
For `CN1CCC(N2CC(COCc3cc(C(F)(F)F)cc(C(F)(F)F)c3)(c3ccc(F)cc3)NC2=O)CC1` (stereo not drawn), the inhibition in vivo at 1 mg/kg was 3% in the data set with Meriones unguiculatus [2] and 0% in the data set on Meriones unguiculatus [3]. For the same molecule, on Substance-P receptor [1], the Ki stood at 0.4 nM.
What is called solubility is the concentration that dissolves in the medium under given conditions. High values mean a readily soluble substance, low ones a poorly soluble substance. With `C[C@@H](OC[C@@]1(c2ccc(F)cc2)CN(C)C(=O)N1)c1cc(C(F)(F)F)cc(C(F)(F)F)c1`, the inhibition in vivo at 1 mg/kg in the data set on Meriones unguiculatus [2] worked out at 65%; with Meriones unguiculatus [3], 57%; in the data set on Meriones unguiculatus [4], 63%. On Substance-P receptor [1], the Ki stood at 3.6 nM. In addition, in [7], the solubility came out at 3 µM (≈ 1.39 µg/mL).
Take `O=C1NC(COCc2cc(C(F)(F)F)cc(C(F)(F)F)c2)(c2ccc(F)cc2)CN1C1CCOCC1` (stereo not drawn): the figures for the inhibition in vivo at 1 mg/kg in the data set on Meriones unguiculatus [2] and in the data set on Meriones unguiculatus [3] were 22% and 0%, respectively. Besides, the inhibitory constant (Ki) on Substance-P receptor [1] was 6.3 nM.
Consider `O=C1NC(COCc2cc(C(F)(F)F)cc(C(F)(F)F)c2)(c2ccc(F)cc2)CN1CCN1CCCC1` (stereo not drawn), for which the results for the inhibition in vivo at 1 mg/kg in the data set with Meriones unguiculatus [2], in the data set on Meriones unguiculatus [3] and in the data set on Meriones unguiculatus [4] were 2%, 0% and 0%, respectively.
As to `O=C1NCC(COCc2cc(C(F)(F)F)cc(C(F)(F)F)c2)(c2ccc(F)cc2)N1` (stereo not drawn), the inhibition constant Ki at Substance-P receptor [1] amounted to 4.5 nM.
For the molecule `CC(C)N1C[C@@](CO[C@H](C)c2cc(C(F)(F)F)cc(C(F)(F)F)c2)(c2ccccc2)NC1=O`, at Substance-P receptor [1], the inhibition constant Ki amounted to 3.1 nM.
What is called inhibition is the share of the control response that was lost under treatment. Lower therefore signals a response near the control. `C[C@H](OC[C@]1(c2ccccc2)CNC(=O)N1)c1cc(C(F)(F)F)cc(C(F)(F)F)c1`: the inhibition at Substance-P receptor [8] is 22%.
Regarding `C[C@@H](OC[C@@]1(c2ccc(F)cc2)CN(CC(N)=O)C(=O)N1)c1cc(C(F)(F)F)cc(C(F)(F)F)c1`, the inhibition in vivo at 1 mg/kg was determined as 14% with Meriones unguiculatus [2] and 20% in the data set with Meriones unguiculatus [3]. On Substance-P receptor [1], the Ki is 0.4 nM.
As usually defined, the bioavailability is the share of a dose that reaches the circulation, judged against a reference dose that is usually intravenous. The low end stands for little systemic uptake, the high end for much systemic uptake. For the molecule `C[C@@H](OC[C@@]1(c2ccccc2)CNC(=O)N1)c1cc(C(F)(F)F)cc(C(F)(F)F)c1`, the Kp worked out at 10 in data set [5] and 4.4 in data set [6]. Besides, the values for the inhibition in vivo at 1 mg/kg in the data set with Meriones unguiculatus [2], in the data set on Meriones unguiculatus [3] and in the data set on Meriones unguiculatus [4] were 35%, 57% and 48%, respectively. Besides, the inhibitory constant (Ki) at Substance-P receptor [1] worked out at 0.6 nM. Also, the bioavailability in data set [9] was found to be 100%.
Take `O=C1NC[C@@](COCc2cc(C(F)(F)F)cc(C(F)(F)F)c2)(c2ccc(F)cc2)N1`: the partition ratio (Kp) in data set [5] was 16. Moreover, the inhibition in vivo at 1 mg/kg in the data set on Meriones unguiculatus [2] came to 22%; with Meriones unguiculatus [3], 55%; in the data set on Meriones unguiculatus [4] it was 51%. Besides, the Ki on Substance-P receptor [1] turned out to be 2.7 nM. This molecule yielded a bioavailability in [9] of 93%.
Regarding `CCN1C[C@@](CO[C@H](C)c2cc(C(F)(F)F)cc(C(F)(F)F)c2)(c2ccc(F)cc2)NC1=O`, the results for the inhibition in vivo at 1 mg/kg in the data set with Meriones unguiculatus [2] and with Meriones unguiculatus [3] were 9% and 0%, respectively. For the same molecule, on Substance-P receptor [1], the inhibition constant Ki worked out at 0.8 nM.
